Results pooled from the literature.
Lines come from different studies, so protocols differ.
Target: Mitogen-activated protein kinase 3 (MAPK3, Homo sapiens, UniProt P27361)

Compound | effect on | method | tested at | remaining binding [%]
O=C(O)[C@@H]1[C@@H](Cn2nnc3ccccc3c2=O)CC[C@H]1C(=O)c1ccc(OCCC2CCOCC2)cc1 | cell-free assay | competition with immobilised ligand | 1 µM | 100
COc1cnc(Nc2cccc(S(N)(=O)=O)c2)nc1N1CCN(c2ccccc2)C(=O)C1 | binding | competition with immobilised ligand | 1 µM | 100
O=C(c1ccc(Nc2ncc(Cl)c(-c3ccc(Cl)s3)n2)cc1)N1CCC(N2CCCC2)CC1 | binding | competition with immobilised ligand | 1 µM | 98
O=C(NCC1CCOCC1)c1n[nH]cc1NC(=O)c1c(F)cccc1F | binding | competition with immobilised ligand | 1 µM | 100
C[C@H]1CCN(c2nccc(-c3cnn4ncccc34)n2)C1 | binding |  | 1 µM | 83
C=CC(=O)N1CCC(C(=O)NCC(=O)N2CCN(c3nc(-c4cnc(N)nc4C(F)F)nc(N4CCOCC4)n3)CC2)CC1 | binding | competition with immobilised ligand | 1 µM | 100
O=C(NCCCN1CCOCC1)c1ccc(Nc2ncc(Cl)c(-c3ccc(Cl)s3)n2)cc1 | binding | competition with immobilised ligand | 1 µM | 100
CN(C)c1ncc(F)c(-c2cnn3ncccc23)n1 | binding |  | 1 µM | 91
Cc1cnc(Nc2ccc(C(=O)N3CCC(N4CCCC4)CC3)cc2)nc1-c1cc2ccccc2s1 | binding | competition with immobilised ligand | 1 µM | 100
C[C@@H](c1cccc(C#N)c1)n1cc(Cl)cc(C(N)=O)c1=N | cell-free assay | competition with immobilised ligand | 1 µM | 100
COc1ccnn2ncc(-c3ccnc(N(C)C)n3)c12 | binding |  | 1 µM | 92
CCN1CCN(Cc2ccc(C(=O)Nc3ccc(C)c(Oc4ccc5c(c4)CC(=O)N5)c3)cc2C(F)(F)F)CC1 | binding | competition with immobilised ligand | 1 µM | 100
N#Cc1ccc(Nc2ccc3[nH]c(=O)[nH]c3c2)c(Cl)c1 | cell-free assay | competition with immobilised ligand | 1 µM | 95
COc1cnc(Nc2cccc(S(N)(=O)=O)c2)nc1N1CCN(c2ccccc2)CC1 | binding | competition with immobilised ligand | 1 µM | 100
CN(C)c1nccc(-c2cnn3ncccc23)n1 | binding |  | 1 µM | 100
CN([C@@H]1CCc2c(CC(=O)O)c3cc(S(C)(=O)=O)ccc3n2C1)S(=O)(=O)c1ccc(F)cc1 | cell-free assay | competition with immobilised ligand | 1 µM | 92
C[C@@H]1CN(c2ccc3ncc(-c4ccc5[nH]nc(C6CC6)c5c4)n3n2)C[C@H](C)O1 | binding | competition with immobilised ligand | 50 nM | 100
N[C@@H]1CCN(c2nccc(-c3cnn4ncccc34)n2)C1 | binding |  | 1 µM | 91
c1ccc(N2CCN(Cc3nc4ccccc4[nH]3)CC2)nc1 | binding | competition with immobilised ligand | 1 µM | 100
COc1ncc2cc3ccccc3nc2c1C#N | cell-free assay | competition with immobilised ligand | 5 µM | 93
CN(c1nccc(-c2cnn3ncccc23)n1)C1CC1 | binding |  | 1 µM | 89
COc1cccc(CNC(=O)c2nc3scc(COCc4ccc(C(=O)O)cc4)c3c(=O)[nH]2)c1 | cell-free assay | competition with immobilised ligand | 1 µM | 100
c1cncc(-c2cccc(Nc3nccc(NC4CCCCC4)n3)c2)c1 | binding | competition with immobilised ligand | 10 µM | 100
C[C@@H]1CN(c2cc(-c3nn(C)c4ccc(OC5(C)CC5)cc34)ncn2)C[C@H](C)O1 | cell-free assay | competition with immobilised ligand | 1 µM | 100
c1cnn2ncc(-c3ccnc(N4CCC45COC5)n3)c2c1 | binding |  | 1 µM | 94
